{"data": "Measured values from different studies", "target": "Membrane-associated tyrosine- and threonine-specific cdc2-inhibitory kinase (PKMYT1, Homo sapiens, UniProt Q99640)", "Residues used in one study (Q99640 1-499)": "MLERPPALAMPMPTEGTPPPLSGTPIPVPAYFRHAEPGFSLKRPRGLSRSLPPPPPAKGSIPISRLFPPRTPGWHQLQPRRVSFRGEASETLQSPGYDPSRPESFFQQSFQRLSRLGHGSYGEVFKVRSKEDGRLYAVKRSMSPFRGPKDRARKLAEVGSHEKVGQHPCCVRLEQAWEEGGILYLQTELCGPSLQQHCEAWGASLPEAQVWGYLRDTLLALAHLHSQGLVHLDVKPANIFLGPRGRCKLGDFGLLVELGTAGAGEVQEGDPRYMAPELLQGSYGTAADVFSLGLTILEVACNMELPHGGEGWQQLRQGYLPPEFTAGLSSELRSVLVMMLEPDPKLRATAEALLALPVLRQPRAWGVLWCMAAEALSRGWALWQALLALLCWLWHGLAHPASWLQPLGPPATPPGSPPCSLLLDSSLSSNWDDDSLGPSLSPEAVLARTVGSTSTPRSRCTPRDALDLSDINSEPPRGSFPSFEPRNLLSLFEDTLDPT", "note": "Protocols differ between the studies behind these lines."}
{"Compound": "O=C(Nc1c[nH]nc1C(=O)NC1CCNCC1)c1cc(F)cc(F)c1", "effect on": "binding", "technique": "competition with immobilised ligand", "concentration": "1 µM", "remaining binding": "83%"}
{"Compound": "Cn1nc(C(F)(F)F)cc1-c1cnc(N2CCc3cc(S(=O)(=O)Nc4c(F)cc(Cl)cc4F)cc(N4CCCC4=O)c32)nc1", "effect on": "cell-free assay", "technique": "competition with immobilised ligand", "concentration": "1 µM", "remaining binding": "93%"}
{"Compound": "Cc1cnc(Nc2ccc(C(=O)N3CCC(N4CCCC4)CC3)cc2)nc1-c1cc2ccccc2s1", "effect on": "binding", "technique": "competition with immobilised ligand", "concentration": "1 µM", "remaining binding": "80%"}
{"Compound": "NS(=O)(=O)c1cc(NC(=O)Cc2ccccc2)ccc1Oc1cccc(Cl)c1", "effect on": "cell-free assay", "technique": "competition with immobilised ligand", "concentration": "1 µM", "remaining binding": "96%"}
{"Compound": "CN(C)c1nccc(-c2cnc3ncccn23)n1", "effect on": "binding", "concentration": "1 µM", "remaining binding": "88%"}
{"Compound": "O=C(c1ccc(Nc2nccc(-c3cc4ccccc4s3)n2)cc1)N1CCC(N2CCCC2)CC1", "effect on": "binding", "technique": "competition with immobilised ligand", "concentration": "1 µM", "remaining binding": "70%"}
{"Compound": "COc1ccnn2ncc(-c3ccnc(N(C)C)n3)c12", "effect on": "binding", "concentration": "1 µM", "remaining binding": "100%"}
{"Compound": "O=C(c1ccc(Nc2ncc(Cl)c(-c3ccc(Cl)s3)n2)cc1)N1CCC(N2CCCC2)CC1", "effect on": "binding", "technique": "competition with immobilised ligand", "concentration": "1 µM", "remaining binding": "100%"}
{"Compound": "COc1cc(-c2cn(C3CCc4c(F)cccc4N(CC(F)(F)F)C3=O)nn2)ccc1-n1cnc(C)c1 (centres unmarked)", "effect on": "cell-free assay", "technique": "competition with immobilised ligand", "concentration": "1 µM", "remaining binding": "100%"}
{"Compound": "Cc1cnn2ncc(-c3ccnc(N(C)C)n3)c2c1", "effect on": "binding", "concentration": "1 µM", "remaining binding": "100%"}
{"Compound": "O=C(Nc1ccc(Oc2ccc(F)cc2)cc1)N1CCc2ncccc2[C@H]1c1ccc(F)cc1", "effect on": "cell-free assay", "technique": "competition with immobilised ligand", "concentration": "1 µM", "remaining binding": "63%"}
{"Compound": "FC(F)(F)Oc1cccc(-c2cnc3ccc(-c4ccncc4)nn23)c1", "effect on": "cell-free assay", "technique": "competition with immobilised ligand", "concentration": "5 µM", "remaining binding": "67%"}
{"Compound": "N[C@@H]1CCN(c2nccc(-c3cnn4ncccc34)n2)C1", "effect on": "binding", "concentration": "1 µM", "remaining binding": "100%"}
{"Compound": "CS(=O)(=O)N1CCCC(NC(=O)[C@H](CCC2CCCCC2)NC(=O)c2ccc(CNC(=O)c3cnc4ccccn34)cc2)C1 (some centres unmarked)", "effect on": "cell-free assay", "technique": "competition with immobilised ligand", "concentration": "0.1 µM", "remaining binding": "100%"}
{"Compound": "COc1cnc(Nc2cccc(S(N)(=O)=O)c2)nc1N1CCN(c2ccccc2)C(=O)C1", "effect on": "binding", "technique": "competition with immobilised ligand", "concentration": "1 µM", "remaining binding": "86%"}
{"Compound": "Nc1ncc2c(n1)-c1c([nH]c3ccc(C#CC4CC4)cc13)CCCC2", "effect on": "binding", "technique": "competition with immobilised ligand", "concentration": "1 µM", "remaining binding": "98%"}
{"Compound": "CC1CCCN1c1nccc(-c2cnn3ncccc23)n1 (centres unmarked)", "effect on": "binding", "concentration": "1 µM", "remaining binding": "97%"}
{"Compound": "COc1ncc2cc3ccccc3nc2c1C#N", "effect on": "cell-free assay", "technique": "competition with immobilised ligand", "concentration": "5 µM", "remaining binding": "100%"}
{"Compound": "CC(=O)c1c(NS(C)(=O)=O)c2cc(-c3ccc(Cl)cc3)c(-c3ccc(Cl)cc3Cl)nc2n(C)c1=O", "effect on": "cell-free assay", "technique": "competition with immobilised ligand", "concentration": "1 µM", "remaining binding": "99%"}
{"Compound": "F[C@@H]1CCN(c2nccc(-c3cnn4ncccc34)n2)C1", "effect on": "binding", "concentration": "1 µM", "remaining binding": "100%"}
